This is a sample that favours compounds with a hit; in the whole collection about 1.8% have one here.
Hck Nef HTS – blocks Nef-activated human Hck kinase. 220,000 tested, 0.68% active. Recombinant Hck-YEEI plus Nef, Z-Lyte FRET kinase assay. P08631. inhibition, % at 20 µM. AID 463187;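 active means Hck-Nef kinase inhibition above about 50%, limit read from the data; inactive means inhibition below that limit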;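 further: 0% = DMSO with Hck plus Nef and 100% = Hck alone without Nef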
Target sequence (P08631 whole entry, looked up): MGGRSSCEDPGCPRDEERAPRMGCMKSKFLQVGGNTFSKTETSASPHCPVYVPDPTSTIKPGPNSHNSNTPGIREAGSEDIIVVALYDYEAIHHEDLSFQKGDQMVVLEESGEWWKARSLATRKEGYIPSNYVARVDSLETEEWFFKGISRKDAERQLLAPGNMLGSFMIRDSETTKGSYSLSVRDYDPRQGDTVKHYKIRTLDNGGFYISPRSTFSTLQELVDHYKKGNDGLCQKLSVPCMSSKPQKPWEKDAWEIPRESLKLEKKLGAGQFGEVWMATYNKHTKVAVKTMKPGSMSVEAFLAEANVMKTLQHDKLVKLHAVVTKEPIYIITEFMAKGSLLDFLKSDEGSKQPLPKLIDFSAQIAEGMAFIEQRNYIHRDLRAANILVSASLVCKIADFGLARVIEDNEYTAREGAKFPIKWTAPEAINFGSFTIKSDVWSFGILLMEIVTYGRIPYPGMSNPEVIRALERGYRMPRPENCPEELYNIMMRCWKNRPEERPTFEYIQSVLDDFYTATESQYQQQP
RanGTP-Impb inh – disruptors of Ran-importin-beta complex formation – biochemical, FRET, CFP-Ran, YFP-importin-beta, homogeneous, primary screen; cell-free CFP-Ran/YFP-importin-beta FRET ratio; inhibition, % (test concentration not listed); 300,000 tested, 1.1% active; AID 2216;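 active means more than half of the replicate wells show a fall in the fluorescence ratio signal beyond about 16%, limit read from the data, passing the limit was not always enough; inconclusive means exactly half of the replicate wells pass the set limit; inactive means fewer than half of replicates pass the limit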;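 further: 0% = DMSO wells and 100% = Ran loaded with GDP instead of GTP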
Runt-SMMHC FRET – inhibitors of human RUNX1 Runt domain binding to CBFb-SMMHC. 220,000 tested, 0.74% active. Q01196+Q13951. AID 1434. Cerulean-Runt/Venus-CBFb-SMMHC FRET ratio 530/480, 1 h. inhibition, % at 20 µM;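 active means mean inhibition across duplicate retests at 20 µM reaching about 50%, limit read from the data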;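 further: 0% = DMSO wells and 100% = wells with excess untagged CBFb-SMMHC; inhibitors lower the FRET ratio by blocking Runt binding to CBFb-SMMHC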
Runt-CBFb FRET – Runt domain-CBFb interaction inhibition; Q01196+Q13951; Cerulean-Runt/Venus-CBFb FRET ratio 530/480, 1 h; inhibition, % at 20 µM; 220,000 tested, 0.46% active; AID 1496;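 active means inhibition over about 50% at 20 µM in the single-dose screen, limit read from the data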;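 further: 0% = DMSO wells and 100% = excess unlabeled CBFb competitor control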
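Doses: 20 µM compound in 1% DMSO | Material: Cerulean-labeled Runt domain protein | Amount: Each fluorescent fusion protein 100 nM | Schedule: Two 1 h room-temperature incubations shielded from light | Measured by: FRET fluorescence | Evaluation: Loss of energy transfer signal | Controls: Unlabeled CBFb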
Hck Nef conf – confirmation of Hck-Nef kinase inhibitors; calls only at 10 µM; shares compounds with Hck Nef HTS; 1,300 tested, 28% active; Recombinant Hck-YEEI:Nef, Z-Lyte FRET kinase assay;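 active means average inhibition of at least 50%, with Z-scores no higher than 3 in both the phospho-tyrosine peptide and fluorescence counterscreens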
Active calls of the source: *; i = inactive; ? = inconclusive; · = not tested or not shown; + = active, no number.

SMILES	Hck Nef HTS	RanGTP-Impb inh	Runt-SMMHC FRET	Runt-CBFb FRET	Hck Nef conf
Cc1c(Cl)c(C(=O)N2CCCC2)nn1C	1	5	-1	-1	·
COc1ccc(C(=O)NNC(=O)C(Cc2ccc(O)cc2)NC(=O)c2ccccc2NC(=O)c2ccc(OC)cc2)cc1 (configuration not stated)	22	2	-22	-7	·
Nc1c2c(nc3ccccc13)CCCC2	-5	4	1	0	·
COc1ccccc1-[n+]1c(C)cc(/C=C2\Sc3ccccc3N2C)cc1C	-32	1	63*	6	·
CCOC(=O)c1c(C)n(C)c2cc(OCCN(CC)CC)ccc12	1	-1	-1	-1	·
Cc1cc(C(=O)N/N=C2\CC(=O)c3ccccc32)c(C)n1-c1ccc(F)cc1	53*	2	-8	-4	i
COc1ccc(N2CCN(CCNC(=O)c3ccc4c(c3)[nH]c(=S)n3c5ccccc5nc43)CC2)cc1	51*	1	0	5	i
COc1ccc(OC)c(/C=N/NC(=O)CC(=O)NCc2ccccc2)c1	56*	0	0	-2	i
O=C1ON=C(c2ccccc2)/C1=C\c1ccco1	54*	-5	37	9	i
COc1ccc(S(=O)(=O)Cc2ccc(C(=O)NCc3ccco3)o2)cc1	-1	7	0	2	·
O=C(COc1ccc(F)cc1Br)NCc1ccccn1	1	?	-2	-1	·
O=C(Nc1sc2c(c1C(=O)O)CCC2)c1ccco1	5	-6	-2	6	·
COc1ccc(C2=CC3=C(Br)C(=O)C(C)(OC(=O)c4ccc(Cl)nc4)C(=O)C3=CO2)cc1 (configuration not stated)	94*	-5	2	2	+
Cc1c2c(=O)n(-c3nc4ccccc4s3)nc-2cc(O)n1Cc1ccccc1	84*	·	-36	-4	i
O=C1S/C(=C\C=C\c2ccco2)C(=O)N1c1ccc(O)cc1	6	-4	0	15	·
COc1cc(/C=C(/C#N)C(=O)Nc2ccccc2)ccc1OCc1ccc(C(=O)O)cc1	138*	·	-10	-5	+
CC(=O)c1cccc(NC(=O)C(C)OC(=O)Cc2c[nH]c3ccccc23)c1 (configuration not stated)	·	1	·	·	·
COc1ccc(N2CC(C)Cn3c2nc2c3c(=O)n(CCc3ccccc3)c(=O)n2C)cc1 (configuration not stated)	·	41*	-1	-4	·
CN(C)CCNC(=O)Cn1ccc2cc(S(=O)(=O)N3CCCCCC3)ccc21	·	-1	·	·	·
O=C(Nc1ccc2oc(=O)ccc2c1)c1ccc(-c2cccc([N+](=O)[O-])c2)o1	66*	?	-4	1	i
Cc1c(NC(=S)N/N=C/c2cccc(O)c2)c(=O)n(-c2ccccc2)n1C	-1	-3	1	-3	·
O=C(CSc1n[nH]c(=O)[nH]c1=O)N/N=C/C=C/c1ccccc1	0	0	0	2	·
CC(=O)n1cc(Nc2ccc([N+](=O)[O-])cc2)c2ccccc21	108*	-3	-4	-1	i
CCOc1nc(-c2ccccc2)c2cc(Br)ccc2n1	·	3	·	·	·
COc1cc(C)ccc1OCc1cc(C(=O)N2CCN(C3CCCCC3)CC2)no1	·	2	·	·	·
SMILES	Hck Nef HTS	RanGTP-Impb inh	Runt-SMMHC FRET	Runt-CBFb FRET	Hck Nef conf
CCOC(=O)c1ccc(-c2ccc(/C=N/NC(=O)c3cncc(Br)c3)o2)cc1	9	-4	-54	-6	·
COc1ccc(CCN2C(=NC(=O)C(C)C)SC3CS(=O)(=O)CC32)cc1 (configuration not stated)	15	4	0	1	·
CCCS/C(N)=N/N=C/c1cc(C)ccc1O	55*	3	1	1	+
CNC(=O)/C(C#N)=C/c1cn(CC(=O)NCc2ccco2)c2ccccc12	0	2	1	1	·
CCN1C(=O)/C(=C\c2cn(-c3ccccc3)nc2-c2cccnc2)SC1=S	60*	6	-16	-4	i
Cc1ccc(C2C(C#N)=C(N)Oc3cc4c(cc32)OCO4)cc1 (configuration not stated)	5	12	33	24	·

Bioassay records (PubChem BioAssay)
